SKN-1 inh – C. elegans SKN-1 inhibition | C. elegans VP596 Pgst-4::GFP/RFP ratio, acrylamide-induced, 24 h | inhibition, % at 21.8 µM | actives 0.49% (n = 360,000);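 active = interference check ratio from 0.5 to 1.5 plus GFP to RFP signal ratio inhibition reaching or exceeding a fixed threshold, cut at about 30% in these data, passing the limit was not always enough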
MT1-MMP act inh – blocks activation of human MT1-MMP. P50281. HT1080 RFP-PRO-GFP cells, GFP/RFP ratio fluorescence, overnight; percent of plate control window, DMSO zero. GFP/RFP ratio change, % at 20 µM. actives 0.061% (n = 360,000);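 active = GFP/RFP ratio change of at least 30% with cell ATP level not reduced by more than half and red fluorescence within 50% of control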
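Assay system: HT1080 cells carrying an RFP-PRO-GFP reporter | Dosing: Single dose of 20 µM compound, 1% DMSO final | Incubation: Cells overnight before dosing, compound overnight, 37 °C, 5% CO2 | Evaluation: GFP/RFP fluorescence ratio | Control set: DMSO and RFP-L50D-GFP cell wells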
Rin1 Abl inh – blocks binding of human Rin1 to Abl | P00519+Q13671 | TR-FRET Rin1/Abl binding, biochemical | inhibition, % at 7.35 µM | actives 0.4% (n = 360,000); in the data active = inhibition above about 5%, passing the limit was not always enough
TbMetRS inhib – blocks T. brucei methionyl-tRNA synthetase activity | actives 0.4% (n = 360,000) | inhibition, % at 11.9 µM | purified T. brucei MetRS, ATP depletion, Kinase-Glo luminescence;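 active = inhibition above a per-plate cutoff of the control wells' mean inhibition plus 3 SD, cut at about 5.5% in these data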
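assay system = parasite MetRS enzyme | timing = 15 min preincubation, 2 h reaction, all 25 °C | evaluation = percent inhibition relative to median high and low control wells | medium = HEPES buffer containing pyrophosphatase, BSA, spermine, DTT | compound = single dose, 11.9 µM final nominal, 0.9% final DMSO | detection = Kinase-Glo luminescence, ATP depletion format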
Arrestin-AP2 inh – inhibitors of human beta-arrestin and AP2 interaction | FITC-arrestin peptide / GST-AP2 beads, flow cytometry; AP2 beta2 appendage carries R879A mutation | inhibition, % at 10 µM | actives 0.31% (n = 340,000) | AID 504490;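 active = inhibition above a set limit, near 3 SD of compounds lacking own fluorescence, cut at about 54% in these data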
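System: GST-AP2 R879A glutathione beads. Medium: PBS with 0.05% Tween 20 and 0.1% BSA. Also added: FITC-arrestin peptide, 50 nM. Incubation: 12 min plus 1 h, RT. Measured by: high-throughput flow cytometry of beads, ex 488, em 535 nm. Evaluation: percent drop in bead-associated FITC signal.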
Large screens that a line does not name were inactive. This is a sample that favours compounds with a hit; in the whole collection about 1.6% have one here.

Cc1ccc(S(=O)(=O)N2C[C@H]3C(=O)C[C@@H]4C(=O)N(c5ccccc5)C(=O)[C@@H]4[C@@H]3C[C@H]2c2cccs2)cc1	none (no result: Arrestin-AP2 inh)
O=[N+]([O-])c1ccc(NCc2ccc(Cl)cc2)nc1	SKN-1 inh 43
Cc1nc(NC(=O)C2CC3CCCC(C2)C3=O)sc1C (stereo not given)	SKN-1 inh 33
CCCCCCCCN1C(=O)[C@H](CC(=O)NCc2ccc(OC)c(OC)c2)C[C@@]2(C(=O)OCC)CCCC=C12	none (no result: Rin1 Abl inh, Arrestin-AP2 inh)
Cc1ccc(NC(=O)CNC(=O)c2cccs2)cc1S(=O)(=O)Nc1ccc(Cl)cc1	SKN-1 inh 41
N/C(=N\OC(=O)COc1ccc2ccccc2c1)c1ccncc1	SKN-1 inh 39
CC1CCCCN1S(=O)(=O)c1ccc(C(=O)Nc2sccc2C(N)=O)cc1 (stereo not given)	SKN-1 inh 40.3
COn1c(-c2ccc(Cl)cc2)nc2ccc(Cl)cc21	SKN-1 inh 87.4
Cc1cccn2c(=O)c(C=Nc3ccccc3)c(NCc3ccco3)nc12	SKN-1 inh 41
COc1ccc(Cl)cc1C(=O)Nc1ccccc1N1CCCCC1	SKN-1 inh 35
CCCCN1CC(C)(C)Oc2cccc(F)c2S1(=O)=O	none
Fc1ccc(-c2nnc(-c3ccc(Cl)cc3)o2)cc1	none
O=C(/C=C/Nc1ccc(Br)cc1F)c1ccccc1	SKN-1 inh 50
CCOc1ccc2[nH]c(C)c(CN3CCOCC3)c(=O)c2c1	none
COc1ccc(NS(=O)(=O)c2cccc(-c3nnc(-c4ccccc4)o3)c2)cc1	SKN-1 inh 34
CC1CCN(S(=O)(=O)c2ccc(C(=O)N3CCOCC3)cc2)CC1	SKN-1 inh 39
O=C(Nc1ccc(Cl)cn1)c1cc2c(s1)-c1ccccc1OC2	SKN-1 inh 38
CCCNc1c(F)c(F)c2c(C)c3ccccc3nc2c1F	SKN-1 inh 39
COc1cccc(C(=O)NCC(=O)N2CCC3(CC2)NCCc2[nH]cnc23)c1	SKN-1 inh 36.4
Cc1cccc(C)c1NC(=O)C1(C)CSCC(=O)N1Cc1cccc(C(F)(F)F)c1 (stereo not given)	none (no result: Rin1 Abl inh, Arrestin-AP2 inh)
CC1=NN(c2ccccc2)C(=O)/C1=C\C=C1\N(C)c2ccccc2C1(C)C	SKN-1 inh 37.8
CN(C)c1ccc(C(=O)/C=C/c2ccccc2)cc1	SKN-1 inh 42.8 (no result: Arrestin-AP2 inh)
COc1ccccc1NS(=O)(=O)c1cc([N+](=O)[O-])ccc1N/N=C/c1c[nH]c2ccccc12	SKN-1 inh 40
O=c1c2cc(-c3ccccc3)sc2ncn1/N=C/c1ccco1	SKN-1 inh 44
Cc1cc(C(=O)CS(=O)(=O)c2ccc(F)cc2)cc(C)c1O	Arrestin-AP2 inh 67
COc1ccc(S(=O)(=O)N(C)C[C@H]2Oc3c(cccc3N(C)C)C(=O)N([C@H](C)CO)C[C@@H]2C)cc1	none
COc1ccc(-c2ccc(C(=O)NC3CCCCC3)c3occc23)c(C)c1	none (no result: Arrestin-AP2 inh)
CC1(C(=O)NS(=O)(=O)C2CC2)CCCN(C(=O)c2cccc(OC(F)(F)F)c2)C1 (stereo not given)	none (no result: Arrestin-AP2 inh)
O=C(Nc1ccccc1Cl)c1cc(C2CCCN(C(=O)OCCF)C2)on1 (stereo not given)	SKN-1 inh 37 (no result: Arrestin-AP2 inh)
Cc1c(OCC(=O)OC(C)(C)C)ccc2c3c(c(=O)oc12)CCC3	none
CCOc1ccc(OCCCC(=O)N2CCN(S(=O)(=O)c3ccc(Cl)cc3)CC2)cc1	Rin1 Abl inh 58
COc1cc(CCC(=O)OCC(=O)Nc2ccc(F)cc2F)cc(OC)c1OC	SKN-1 inh 40
O=C(COC(=O)CCNS(=O)(=O)c1ccccc1)Nc1ccc(OC(F)F)cc1	SKN-1 inh 45
CCC(=O)N1c2ccc(S(=O)(=O)CCC(=O)NCc3cccs3)cc2CC1C (stereo not given)	SKN-1 inh 42.9
O=C(NC(c1ccc(-c2ccccc2)cc1)c1cnccn1)C1CCN(Cc2cccs2)CC1 (stereo not given)	SKN-1 inh 46 (no result: Arrestin-AP2 inh)
CC1=C(C(=O)N(C(C)C)C(C)C)CC(CC(=O)NCCN2CCOCC2)C(=O)N1CCC1=CCCCC1 (stereo not given)	none (no result: Arrestin-AP2 inh)
Clc1ccccc1-c1ncc(-c2ccccc2)o1	SKN-1 inh 41.8
CCOc1ccc(NC(=S)N2CCN(S(=O)(=O)c3ccc(C)cc3)CC2)cc1	none
Cc1ccc(Nc2nc(-c3cccs3)cs2)nc1	SKN-1 inh 46
CC(C)(C)NC(=O)C(c1ccc(C#N)cc1)n1c(=O)c(-c2ccco2)nc2ccccc21 (stereo not given)	none (no result: Rin1 Abl inh, Arrestin-AP2 inh)
COc1ccc([C@H]2CN(c3ccccc3)C(=O)[C@@H]2CC(=O)Nc2ccccc2)cc1	none (no result: Arrestin-AP2 inh)
COC(=O)C1=C(C)N=c2s/c(=C/c3cccs3)c(=O)n2C1c1cccs1 (stereo not given)	SKN-1 inh 39
OC(c1ccccn1)c1c[nH]c2ccccc12 (stereo not given)	SKN-1 inh 37
O=C(NC1CCCC1)C1c2ccccc2OCC(=O)N1Cc1ccco1 (stereo not given)	none (no result: Rin1 Abl inh, Arrestin-AP2 inh)
CC(C)Oc1cccc(NC(=O)C2(C)CCCN2C(=O)C(C)C)c1 (stereo not given)	none (no result: Arrestin-AP2 inh)
CCOc1ccc2[nH]c3ncccc3c(=O)c2c1	none
CCN(CC)S(=O)(=O)c1ccc(N2CCOCC2)c(NC(=O)c2[nH]c(C)c(C(C)=O)c2C)c1	none
CCOc1ccc(CNC(=O)C2CCN(S(=O)(=O)N3CCC(C)CC3)CC2)cc1OC	none (no result: Arrestin-AP2 inh)
FC(F)(F)c1cccc(NC(=S)NCc2ccccc2)c1	none
COC(=O)C[C@H]1C=C[C@@H](NC(=O)Nc2c(C)noc2C)[C@@H](CO)O1	none (no result: Rin1 Abl inh, Arrestin-AP2 inh)
COc1ccc(NS(=O)(=O)c2cc([N+](=O)[O-])ccc2N/N=C\c2c(C)[nH]c3ccccc23)cc1	none
COc1ccc([C@H]2CC(=O)C[C@@H](CCn3nnc4ccccc43)O2)cc1	none (no result: Rin1 Abl inh, Arrestin-AP2 inh)
CCCCOc1ccc(C(=O)OC2CC(C)N(C)CC2C)cc1 (stereo not given)	SKN-1 inh 42
COc1ccc(-c2coc3c(C(=O)NCC(C)C)cccc23)c(C)c1	none (no result: Arrestin-AP2 inh)
Brc1ccc(/C=N/Nc2ccc3ccccc3n2)cc1	SKN-1 inh 45 (no result: MT1-MMP act inh)
CC1CC(C)CN(C(=O)COC(=O)CN2C(=O)c3ccccc3C2=O)C1 (stereo not given)	none
O=C(Nc1ccccc1)O/N=C/c1ccc(F)cc1	SKN-1 inh 37
NC(N)=Nc1ccc(C=C2C=Cc3ccccc32)cc1	none
O=c1[nH]c(Nc2ccc(F)cc2)cc2ccccc12	TbMetRS inhib 17
N/C(=N\OC(=O)COc1ccc2ccccc2c1)c1cccnc1	SKN-1 inh 42
CC/C(=N\Nc1ccnc2cc(Cl)ccc12)c1ccc(O)cc1	none
O=C(COC(=O)CNC(=O)c1ccco1)Nc1ncc(Cl)cc1Cl	none
CCCCNC(=O)C1(C)CCN1C(=O)c1ccc(OC)c(C(F)(F)F)c1 (stereo not given)	none (no result: Arrestin-AP2 inh)
O=C(O)CCNc1cc2ccccc2cc1C(=O)O	SKN-1 inh 36
Fc1ccc(-c2nnc(-c3ccc(Cl)cc3Cl)o2)cc1	SKN-1 inh 48
CC(=O)N(C)C[C@H]1Oc2ncc(Br)cc2C(=O)N([C@H](C)CO)C[C@@H]1C	none (no result: Arrestin-AP2 inh)
CSC[C@H]1CN(Cc2ccccc2)C(=O)[C@@H]1CC(=O)Nc1ccccc1	none (no result: Arrestin-AP2 inh)
